Fam108B counter – counter-screen for RBBP9 inhibitors: inhibitors of mouse Fam108B; inhibition, % at 9.51 µM; recombinant Fam108B, FP-Rh probe fluorescence polarization; 0.33% of 300,000 active;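 active = inhibition above the screen mean inhibition plus 3 SD, computed separately per campaign, cut at about 18% in these data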;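 note: inhibitors lower polarization as less probe binds the enzyme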
LYPLA1 counter – counter-screen for PME1 inhibitors: inhibitors of human LYPLA1; O75608; recombinant LYPLA1, FP-Rh probe fluorescence polarization; inhibition, % at 5.9 µM; 0.16% of 320,000 active;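 active = inhibition above the mean of all tested compounds plus 3 SD, set per campaign, cut at about 14% in these data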;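 note: inhibitors block serine hydrolase probe labeling of LYPLA1 so polarization falls; 0% = enzyme with DMSO and 100% = wells lacking LYPLA1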
Target sequence (O75608 whole entry, looked up): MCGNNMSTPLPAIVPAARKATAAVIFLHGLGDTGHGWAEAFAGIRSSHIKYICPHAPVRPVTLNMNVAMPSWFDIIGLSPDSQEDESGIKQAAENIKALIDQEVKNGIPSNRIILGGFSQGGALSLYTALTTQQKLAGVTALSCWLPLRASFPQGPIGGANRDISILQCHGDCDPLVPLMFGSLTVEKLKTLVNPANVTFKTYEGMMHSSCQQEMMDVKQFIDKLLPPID
RBBP9 inhibitor – inhibitors of human serine hydrolase RBBP9 | 0.2% of 220,000 active | inhibition, % at 7.94 µM | O75884 | recombinant RBBP9, FP-Rh probe fluorescence polarization | AID 1515;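 active = inhibition above the campaign mean of all tested compounds plus 3 SD, cut at about 14% in these data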;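 note: plate controls were DMSO wells with RBBP9 for no effect and wells lacking RBBP9 protein for full effect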
Target sequence (O75884 whole entry, looked up): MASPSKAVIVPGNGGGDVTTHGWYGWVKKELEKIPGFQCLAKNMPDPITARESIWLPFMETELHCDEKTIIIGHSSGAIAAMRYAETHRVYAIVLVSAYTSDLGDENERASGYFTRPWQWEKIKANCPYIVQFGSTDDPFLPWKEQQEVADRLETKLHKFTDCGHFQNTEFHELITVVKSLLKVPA
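System: RBBP9 protein / Quantity: 2.5 µM RBBP9 dispensing solution, before mixing / Also added: Serine-hydrolase probe FP-Rh, 375 nM pre-mixing / Dosing: 7.94 µM single dose, 0.794% DMSO / Timing: enzyme-compound preincubation 30 min, then probe labeling 45 min, 25 °C / Signal: FP readout at 525/598 nm / Controls: DMSO-treated enzyme wells and wells lacking RBBP9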
PME-1 inh – PME-1 (human) inhibition; 0.53% of 320,000 active; AID 2130; recombinant PME-1, FP-Rh probe fluorescence polarization; inhibition, % at 5.9 µM;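 active = inhibition above the campaign mean of all compounds plus 3 SD, cut at about 26% in these data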;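 note: competitive labeling of PME-1 active site by serine hydrolase directed probe; 0% = PME-1 with DMSO and 100% = wells lacking PME-1 enzyme; inhibitors block probe labeling so polarization falls and inhibition rises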
LYPLA2 inh – counter-screen for PME1 inhibitors: inhibitors of human LYPLA2 | O95372 | recombinant LYPLA2, FP-Rh probe fluorescence polarization | inhibition, % at 5.9 µM | 0.38% of 320,000 active | AID 2177;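 active = inhibition above the screen-wide mean plus 3 SD, limit set per campaign, cut at about 26% in these data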;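 note: 0% = LYPLA2 with DMSO and 100% = wells lacking LYPLA2 enzyme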
Target sequence (O95372 whole entry, looked up): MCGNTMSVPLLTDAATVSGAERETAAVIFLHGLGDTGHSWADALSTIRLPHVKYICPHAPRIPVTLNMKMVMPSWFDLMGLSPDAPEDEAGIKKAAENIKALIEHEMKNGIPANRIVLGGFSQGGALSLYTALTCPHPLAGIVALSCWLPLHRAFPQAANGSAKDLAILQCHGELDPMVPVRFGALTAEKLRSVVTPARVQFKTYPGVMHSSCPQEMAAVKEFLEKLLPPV
PAD4 FP inh – blocks human protein arginine deiminase 4; inhibition, % at 6.36 µM; recombinant PAD4, RCA probe fluorescence polarization; 0.41% of 330,000 active;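 active = percent inhibition above a cutoff equal to the mean of all tested compounds plus 3 SD, cut at about 15% in these data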;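 note: 0% = PAD4 with RCA probe and DMSO and 100% = probe without PAD4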
LYPLA2 conf – LYPLA2 (human) inhibition, confirmation counter-screen; recombinant LYPLA2, FP-Rh probe fluorescence polarization; inhibition, % at 5.9 µM; 72% of 1,100 active; shares compounds with LYPLA2 inh; AID 2232;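 active = mean inhibition across replicates above the hit cutoff set in the primary screen, cut at about 26% in these data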;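 note: blocked labeling of the enzyme by serine hydrolase FP-Rh probe lowers polarization; 0% = enzyme with DMSO and 100% = wells lacking LYPLA2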
LYPLA2 ABPP – LYPLA2 (human) inhibition, late stage results; shares compounds with LYPLA2 inh; rhLYPLA2 in mouse brain proteome, gel ABPP FP-Rh; inhibition, % at 20 µM; 30% of 150 active;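 active = inhibition of LYPLA2 enzyme probe labeling above about 50%, limit read from the data; inactive = inhibition below that limit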;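 note: loss of FP-Rh probe labeling of the LYPLA2 gel band measured as band density; 0% = DMSO only control band and 100% = blank gel background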
Starred values were filed as active, the others as inactive; . = not tested or not shown. Only some compounds are listed: those with a hit (about 1.3% of all), similar ones and a draw of the others.

SMILES | Fam108B counter | LYPLA1 counter | RBBP9 inhibitor | PME-1 inh | LYPLA2 inh | PAD4 FP inh | LYPLA2 conf | others
O=C(NCC1CCN(c2ccc(S(=O)(=O)N3CCOCC3)cc2)CC1)c1ccc(Cl)cc1 | 2.6 | 1.2 | -3.8 | 1.4 | 80.7* | 0.9 | 75.8* | LYPLA2 ABPP=59.0*
CC1=NN(c2ccccc2)C(=O)/C1=C\c1cc(C)n(C)c1C | -0.1 | -2.0 | -5.1 | 5.8 | 0.9 | 2.5 | .
COC(=O)/C=C1\S/C(=N/NC(=O)c2ccccc2)NC1=O | 5.5 | 3.3 | 2.2 | 1.8 | 6.2 | -2.5 | .
Cn1c2c(c(=O)n(C)c1=O)C(C(F)(F)F)(C(F)(F)F)N=C(c1ccc(Cl)cc1)N2 | 0.6 | -0.5 | -7.2 | 8.5 | 55.9* | -1.5 | 1.1
CCc1ccccc1NC(=O)CN1CCN(C(=O)CN2C(=O)NC3(CCCC3)C2=O)CC1 | . | 1.4 | . | -2.4 | 2.1 | 4.2 | .
CCCCC(=O)N/N=C/c1ccc(-c2ccc([N+](=O)[O-])cc2)o1 | 0.5 | 4.0 | 1.3 | 4.1 | 2.6 | 2.3 | .
O=C(O/N=C\c1ccc(N2CCOCC2)c([N+](=O)[O-])c1)c1ccc(F)cc1 | 1.4 | 4.5 | -1.5 | 1.5 | 10.9 | -6.2 | .
COc1ccc(C(=O)NC(=S)NCc2cccnc2)cc1[N+](=O)[O-] | 2.3 | 12.2 | -1.2 | -5.6 | 34.8* | 4.8 | 24.1
CC1NC(=O)c2ccccc2-n2c1nc1cc(F)ccc1c2=O (configuration not stated) | . | 2.3 | . | -0.6 | -2.3 | 1.3 | .
Cc1ccccc1CC(=O)N1CCCC1 | -0.4 | 1.0 | . | -4.2 | -4.2 | 2.2 | .
O=C(Nc1ccc(N2CCN(C(=O)c3ccccc3)CC2)cc1)c1cccnc1 | -0.6 | -2.4 | . | -3.8 | 3.0 | 1.8 | .
Cc1cc(C(=O)NC(C)c2ccccc2)c2cc(F)ccc2n1 (configuration not stated) | 3.1 | 3.4 | 3.5 | 3.0 | 28.4* | -1.2 | 13.0
Cc1ccc(C(=O)N2CC(=O)Nc3ccc(F)cc3C2c2ccccc2)cc1[N+](=O)[O-] (configuration not stated) | 2.5 | -3.3 | -2.6 | 4.5 | 34.1* | -5.0 | 34.1*
COc1cccc(S(=O)(=O)NCc2ccc(C(=O)N3CCN(c4ccccc4)CC3)cc2)c1 | -0.6 | 2.1 | . | 4.9 | 20.2 | 0.0 | .
COc1ccc(C2C=C(c3ccc(F)cc3)NC(=S)N2)cc1OC (configuration not stated) | -1.5 | 7.0 | -0.9 | 0.1 | 2.5 | 5.2 | .
Cc1cc(C)n(Cc2ccc(C(=O)N/N=C/c3ccc(-c4ccc([N+](=O)[O-])cc4)o3)o2)n1 | 5.8 | 4.5 | . | 0.9 | 27.7* | -6.6 | 27.0*
O=C(CN1C(=O)S/C(=C\c2ccc(O)cc2)C1=O)c1ccccc1 | -0.8 | -7.1 | -3.3 | 16.8 | 34.9* | -2.5 | 32.9*
O=[N+]([O-])c1ccc(Oc2ccc(/C=N/O)cc2)nc1 | 7.2 | 5.1 | -3.8 | -4.1 | 40.5* | 1.1 | 26.4*
O=C(O)COc1ccccc1/C=N/NC(=O)CSc1nnc(SCc2cccc3ccccc23)s1 | -5.9 | -10.3 | 5.9 | -10.7 | -6.5 | 0.2 | .
CN(C)C(=O)c1ccc2c(c1[N+](=O)[O-])C(=O)c1ccccc1C2=O | 1.7 | 5.3 | -4.0 | 2.9 | 14.3 | -2.3 | .
COc1ccc(NC(=O)C2CCN(C(=O)c3ccccc3)CC2)cc1OC | 2.9 | 1.6 | -1.7 | 1.3 | -1.8 | 1.6 | .
CCN(CC)c1ccc(/C=N/NC(=O)c2cccc(S(=O)(=O)Nc3ccccc3OC)c2)cc1 | 3.2 | -12.1 | -9.8 | 10.7 | -13.1 | -2.9 | .
Cn1c(=O)c2c(ncn2CCOc2cccc(Br)c2)n(C)c1=O | -2.1 | -3.3 | . | -4.6 | -1.3 | -2.3 | .
CCC(C)c1ccc(OCc2ccc(C(=O)OC)o2)cc1 (configuration not stated) | -1.7 | -2.6 | -3.9 | 0.6 | 0.8 | 0.5 | .
COCCNc1nc(-c2cc(C)c(C)cc2C)cs1 | -0.8 | -2.5 | 2.0 | -0.9 | -2.0 | -4.3 | .
SMILES | Fam108B counter | LYPLA1 counter | RBBP9 inhibitor | PME-1 inh | LYPLA2 inh | PAD4 FP inh | LYPLA2 conf | others
COc1cccc(NC(=O)COc2nc3ccccc3nc2C)c1 | -2.8 | 2.2 | -6.3 | -1.2 | 26.8* | 2.4 | 31.8*
O=C(C1CCN(c2ncnc3c2nc2n3CCCCC2)CC1)N1CCN(c2ccc(F)cc2)CC1 | -0.8 | 2.2 | . | 1.3 | 40.2* | -4.0 | 32.0*
CC(=O)c1c(C)[nH]c(C(=O)COC(=O)CN(C)S(=O)(=O)c2ccc(Cl)cc2)c1C | -5.9 | 2.8 | -0.4 | 17.8 | 35.2* | 2.0 | 20.8
COc1ccc(N2CCN(c3oc(-c4ccco4)nc3C#N)CC2)cc1 | -1.2 | 9.8 | -2.5 | -1.2 | 22.1 | 2.9 | .
N#Cc1c(SCc2nc3ccccc3[nH]2)nc2c(c1C(F)(F)F)CCC2 | . | . | -5.1 | . | . | . | .
CCN(CC)c1ccc2c(C)c(Cl)c(=O)oc2c1 | 2.1 | 2.7 | -0.1 | 6.7 | 0.2 | -1.6 | .
C/C(=N/OC(=O)C1CC1)c1cc(-c2ccc(Cl)cc2)no1 | 5.2 | 4.5 | -6.1 | -0.5 | 37.4* | -3.2 | 22.1
CCc1cc(C(=O)N2CCCC(N3CCN(c4cccc(C(F)(F)F)c4)CC3)C2)n(C)n1 (configuration not stated) | -2.1 | 11.3 | . | -3.5 | 81.3* | 0.8 | 74.2* | LYPLA2 ABPP=43.0
O=C(NCc1ccc(Cl)cc1)NCC(F)(F)F | -2.4 | 0.6 | -2.3 | 1.6 | 33.4* | 3.0 | -3.2
O=C(c1ccc(CNS(=O)(=O)c2ccccc2)cc1)N1CCN(Cc2ccccc2)CC1 | 2.1 | 0.2 | 0.2 | 2.1 | 32.7* | 3.7 | 32.2*
COC(=O)[C@]1(C)N[C@H](CN(C)C(=O)C2CCCCC2)[C@@H]2C(=O)N(Cc3ccccc3)C(=O)[C@@H]21 | . | . | . | . | . | -2.1 | .
O=C(Nc1ccc(N2CCN(C(=O)c3ccc(Cl)cc3)CC2)cc1)c1cccnc1 | 0.5 | 4.5 | 3.3 | -1.1 | 48.0* | -5.4 | 40.8*
CCn1c(/C=C\c2ccccc2C)nc2ccccc2c1=O | -3.4 | -2.8 | -3.1 | 1.0 | 0.7 | -7.0 | .
Cc1ccc(C(=O)N2CCN(c3ccc(NC(=O)c4cccnc4Cl)cc3)CC2)cc1 | 0.8 | 4.8 | . | -0.8 | 48.8* | -5.9 | 57.2* | LYPLA2 ABPP=38.0
Cc1ccc(C(C(=O)NC(C)(C)C)N(Cc2ccccc2)C(=O)c2snc(C(N)=O)c2N)o1 (configuration not stated) | -0.8 | -2.2 | -8.7 | 2.4 | 0.7 | -2.1 | .
Cc1ccccc1N(CC(=O)Nc1ccc(S(=O)(=O)N2CCOCC2)cc1)S(C)(=O)=O | 3.5 | -5.0 | 3.9 | 7.3 | -8.5 | -4.2 | .

Screens (PubChem BioAssay)
